The list is not random: actives were taken first. Their share in the collection is about 1.3%.
LANA DNA inh: blocks KSHV LANA C-terminal domain binding to DNA. 0.078% of 340,000 active. inhibition, % at 9 µM. AID 504423. MBP-C-LANA/FAM-LBS DNA binding, fluorescence polarization;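 active = highest replicate inhibition at or above 60% at 9 µM, even if other replicates fall short; inactive = all replicates below 60% inhibition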;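 also: 0% = neutral control wells and 100% = 4 µM acridine orange control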
RTF Ca sens act: cardiac RTF calcium sensitization; 0.24% of 340,000 active; activation, % at 7.2 µM; IANBD-labeled TnC RTF fluorescence at EC20 calcium; 0% EC20 calcium, 100% full calcium;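 active = activation above the mean over all tested compounds plus 3 SD, cut at about 30% in these data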;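 also: rise in fluorescence read as greater calcium sensitivity of cardiac thin filaments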
CAL PDZ FP-1: blocks peptide binding to human CAL PDZ domain. Q9HD26. purified CAL PDZ, TMR-peptide fluorescence polarization, 1 h. 0.02% of 330,000 active. inhibition, % at 20 µM;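 active = highest replicate inhibition of at least 40%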;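 also: plate controls were DMSO neutral control wells for no effect and unlabeled competitor peptide control wells for full effect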
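Read-out basis: mP drop reported as inhibition | Assay system: Tagged CAL PDZ protein CerCALP, purified | Benchmarks: Unlabelled peptide for full inhibition, DMSO wells as neutral | Schedule: 1 h incubation at room temperature before polarization reading | Buffer or medium: Sodium phosphate/NaCl buffer pH 7.4 with TCEP, IgG, Thesit | Doses: Single point, 20 µM | Measured by: Fluorescence polarization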
Cardiac RTF inh: cardiac RTF calcium desensitization | inhibition, % at 7.15 µM | IANBD-labeled cardiac RTF, Ca2+ fluorescence | 0.12% of 340,000 active | AID 493244;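 active = inhibition above the mean inhibition of all tested compounds plus 3 SD, cut at about 17% in these data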;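 also: assay run at fixed EC70 calcium of 1.6 mM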
Keap1 Nrf2 FP: Keap1-Nrf2 (human) interaction inhibition | Q14145 | Keap1 Kelch-Nrf2 peptide fluorescence polarization, 1536-well | inhibition, % at 9.4 µM | 0.15% of 340,000 active | AID 504523; in the data active = inhibition above about 12%;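 also: human Keap1 Kelch domain with fluorescein labeled Nrf2 9mer peptide probe; 0% = neutral control wells and 100% = peptide positive control; higher means more block of Keap1 binding to Nrf2 peptide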
Target sequence (Q14145 whole entry, looked up, the tested form may be a part): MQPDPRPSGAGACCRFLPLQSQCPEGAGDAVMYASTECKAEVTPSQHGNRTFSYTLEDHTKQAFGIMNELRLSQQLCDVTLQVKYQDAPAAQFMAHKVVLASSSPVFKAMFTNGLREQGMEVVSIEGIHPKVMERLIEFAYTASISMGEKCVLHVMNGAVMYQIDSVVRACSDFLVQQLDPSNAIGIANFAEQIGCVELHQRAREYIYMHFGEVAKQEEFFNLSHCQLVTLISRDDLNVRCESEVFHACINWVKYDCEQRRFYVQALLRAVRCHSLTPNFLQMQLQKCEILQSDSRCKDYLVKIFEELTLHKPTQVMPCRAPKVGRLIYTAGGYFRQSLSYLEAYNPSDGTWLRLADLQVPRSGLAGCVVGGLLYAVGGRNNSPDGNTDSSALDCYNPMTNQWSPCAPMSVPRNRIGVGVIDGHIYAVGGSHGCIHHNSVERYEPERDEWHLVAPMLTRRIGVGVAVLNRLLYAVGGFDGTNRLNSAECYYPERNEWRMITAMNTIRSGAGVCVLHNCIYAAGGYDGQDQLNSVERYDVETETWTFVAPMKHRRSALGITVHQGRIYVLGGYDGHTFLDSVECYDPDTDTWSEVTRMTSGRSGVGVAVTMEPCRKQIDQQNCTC
CAL PDZ FP-2: blocks peptide binding to the human CAL PDZ domain; inhibition, % at 24.9 µM; 0.92% of 300,000 active; Q9HD26; purified CAL PDZ, TMR-peptide fluorescence polarization, 1 h;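 active = mean inhibition of at least 30% with at least half of replicates also reaching 30%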;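 also: 0% = DMSO neutral control and 100% = excess unlabeled competitor peptide PRC23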
* marks the source's active call; other numbers are inactive results; ! = not confirmed by another sample.

How did COC(=O)C1=C(c2ccc(F)cc2OCc2ccccc2)C[C@@H]2CC[C@H]1N2C(=O)N1CCCC1 do in these assays?
LANA DNA inh: 6.5; RTF Ca sens act: -2.6; CAL PDZ FP-1: -0.3; Cardiac RTF inh: -16.4; Keap1 Nrf2 FP: 1.5; CAL PDZ FP-2: -1.9

How did O=c1[nH]c(=S)n(-c2ccccc2F)c(O)c1C=NCCN1CCNCC1 do in these assays?
LANA DNA inh: -3.8; RTF Ca sens act: 1.8; CAL PDZ FP-1: -1.6; Cardiac RTF inh: -0.3; Keap1 Nrf2 FP: -7.3; CAL PDZ FP-2: -6.8

What do the screens show for `Cn1cc(C=C(C#N)C#N)c2ccccc21`?
LANA DNA inh: 56.5; RTF Ca sens act: 28.5; CAL PDZ FP-1: -2.8; Cardiac RTF inh: -44.5; Keap1 Nrf2 FP: 53.4*; CAL PDZ FP-2: -3.7

What do the screens show for `C#CCOC(=O)C1=CCCN(C)C1`?
LANA DNA inh: -1.6; RTF Ca sens act: 8.0; CAL PDZ FP-1: 0.4; Cardiac RTF inh: 10.1; Keap1 Nrf2 FP: -6.7; CAL PDZ FP-2: -0.1

How did N#Cc1ccc(Cn2cc(C=O)c3ccccc32)cc1 do in these assays?
LANA DNA inh: -2.5; RTF Ca sens act: -0.1; CAL PDZ FP-1: -2.1; Cardiac RTF inh: -4.0; Keap1 Nrf2 FP: -1.5; CAL PDZ FP-2: -5.0

How did CC1CN1P1(=O)OCC(C)([N+](=O)[O-])CO1 (centres undefined) do in these assays?
LANA DNA inh: -1.5; RTF Ca sens act: -3.2; CAL PDZ FP-1: -0.7; Cardiac RTF inh: -4.3; Keap1 Nrf2 FP: -4.3; CAL PDZ FP-2: -4.0

Results for C[C@]12CCC3C(C(=O)C[C@H]4C[C@@H](O)CC[C@]34C)C1CCC2=O (some centres undefined) ?
LANA DNA inh: 0.7; RTF Ca sens act: -6.4; CAL PDZ FP-1: -0.3; Cardiac RTF inh: -7.1; Keap1 Nrf2 FP: -2.0; CAL PDZ FP-2: -5.7

Results for Cc1ccc(-c2nc3ccccc3c(=O)n2-c2cccc(O)c2)cc1 ?
LANA DNA inh: -0.3; RTF Ca sens act: -4.4; CAL PDZ FP-1: -2.7; Cardiac RTF inh: -17.1; Keap1 Nrf2 FP: -2.8; CAL PDZ FP-2: 57.5*

How did CCC1CN1P(=O)(Oc1ccc(Cl)cc1)N1CC1CC (centres undefined) do in these assays?
LANA DNA inh: -1.2; RTF Ca sens act: -2.2; CAL PDZ FP-1: -0.5; Cardiac RTF inh: -5.2; Keap1 Nrf2 FP: 0.8; CAL PDZ FP-2: -3.5

How did Cc1nc2ccc(Cl)cc2c(=O)n1-c1ccc([N+](=O)[O-])cc1 do in these assays?
LANA DNA inh: -1.6; RTF Ca sens act: -5.4; Cardiac RTF inh: -0.4; Keap1 Nrf2 FP: 3.4; CAL PDZ FP-2: 75.0*

What do the screens show for `O=[N+]([O-])/C=C/c1c(Cl)cccc1Cl`?
LANA DNA inh: 0.5; RTF Ca sens act: 0.5; CAL PDZ FP-1: -0.6; Cardiac RTF inh: -0.9; Keap1 Nrf2 FP: -5.9; CAL PDZ FP-2: -9.4

How did Cc1nc2ccccc2c(=O)n1-c1cccc(O)c1 do in these assays?
LANA DNA inh: 0.2; RTF Ca sens act: 4.0; Cardiac RTF inh: -1.0; Keap1 Nrf2 FP: 1.1; CAL PDZ FP-2: 0.3

Results for Cc1ccnc(NC(=O)CCCc2ccc(N(CCCl)CCCl)cc2)n1 ?
LANA DNA inh: -6.0; RTF Ca sens act: -7.7; CAL PDZ FP-1: 14.6; Cardiac RTF inh: 1.3; Keap1 Nrf2 FP: 2.9; CAL PDZ FP-2: 51.2*

Results for COc1ccc(C=C2C(=O)NC(=S)NC2=O)cc1OC ?
LANA DNA inh: -1.7; RTF Ca sens act: 4.8; CAL PDZ FP-1: -0.3; Cardiac RTF inh: -1.0; Keap1 Nrf2 FP: -4.4; CAL PDZ FP-2: -4.6

What do the screens show for `C=CCN1C(=O)/C(=C/c2ccc(N3CCOCC3)o2)C(=O)NC1=S`?
LANA DNA inh: -25.8; RTF Ca sens act: 66.5*; CAL PDZ FP-1: -4.2; Cardiac RTF inh: -35.3; Keap1 Nrf2 FP: -53.2

How did CC1CN=C(Nc2ccc(F)c(Cl)c2)S1 (centres undefined) do in these assays?
LANA DNA inh: -0.6; RTF Ca sens act: 5.2; CAL PDZ FP-1: 0.4; Cardiac RTF inh: -2.7; Keap1 Nrf2 FP: -0.6; CAL PDZ FP-2: 54.2*

What do the screens show for `CN(C)[C@@H]1C(=O)C(C(N)=O)=C(O)[C@@]2(O)C(=O)C3=C(O)c4c(O)cccc4[C@@](C)(O)C3C[C@@H]12` (some centres undefined)?
LANA DNA inh: 33.9; RTF Ca sens act: -0.6; CAL PDZ FP-1: 1.4; Cardiac RTF inh: 1.3; Keap1 Nrf2 FP: -2.6; CAL PDZ FP-2: -1.9

Results for Cc1nc2ccccc2c(=O)n1-c1ccc([N+](=O)[O-])cc1 ?
LANA DNA inh: 0.3; RTF Ca sens act: -4.6; Cardiac RTF inh: -2.5; Keap1 Nrf2 FP: -0.2; CAL PDZ FP-2: -2.8

Results for O=C(c1ccc2c(c1)OCO2)C1CCCN(CC2CCCCC2)C1 (centres undefined) ?
LANA DNA inh: -2.2; RTF Ca sens act: 0.1; CAL PDZ FP-1: -1.5; Cardiac RTF inh: -3.6; Keap1 Nrf2 FP: -1.6; CAL PDZ FP-2: 78.4*

What do the screens show for `CC(=NCc1cccnc1)c1c(O)n(-c2ccc(Cl)cc2)c(=O)[nH]c1=O`?
LANA DNA inh: 0.2; RTF Ca sens act: 2.0; CAL PDZ FP-1: -0.3; Cardiac RTF inh: -10.2; Keap1 Nrf2 FP: -3.0; CAL PDZ FP-2: 45.5*

Results for CCN1/C(=C\C=C\C2=[N+](CC)c3ccccc3C2(C)C)C(C)(C)c2ccccc21 ?
LANA DNA inh: -43.5; RTF Ca sens act: 895.5*; CAL PDZ FP-1: -42.0; Cardiac RTF inh: inactive; Keap1 Nrf2 FP: -372.2; CAL PDZ FP-2: -67.6

Results for CCOc1cc(C=C2C(=O)NC(=S)NC2=O)ccc1O ?
LANA DNA inh: 2.9; RTF Ca sens act: -0.9; CAL PDZ FP-1: 0.7; Cardiac RTF inh: -1.6; Keap1 Nrf2 FP: 12.3*; CAL PDZ FP-2: -22.0

What do the screens show for `COC(=O)C1=C(c2cccc(C#N)c2)C[C@@H]2CC[C@H]1N2C(=O)N1CCCCC1`?
LANA DNA inh: -0.7; RTF Ca sens act: 6.9; CAL PDZ FP-1: 1.4; Cardiac RTF inh: -12.8; Keap1 Nrf2 FP: -3.4; CAL PDZ FP-2: 0.6

How did COc1cccc(CNCCc2ccc(F)cc2)c1 do in these assays?
LANA DNA inh: 2.5; RTF Ca sens act: 1.0; CAL PDZ FP-1: 0.5; Cardiac RTF inh: -18.0; Keap1 Nrf2 FP: -6.8; CAL PDZ FP-2: 77.1*

How did Cc1cccc(N2C(=O)NC(=O)/C(=C\c3ccc(N4CCOCC4)cc3)C2=O)c1 do in these assays?
LANA DNA inh: -0.7; RTF Ca sens act: 5.1; CAL PDZ FP-1: -0.8; Cardiac RTF inh: -7.6; Keap1 Nrf2 FP: -7.9; CAL PDZ FP-2: 56.0*

Results for CCN(CC)C(=O)c1ccc(NC(=O)COC(=O)c2ccc(Cl)s2)cc1 ?
LANA DNA inh: -1.3; RTF Ca sens act: -1.6; CAL PDZ FP-1: -1.0; Cardiac RTF inh: -2.7; Keap1 Nrf2 FP: -0.3; CAL PDZ FP-2: -4.9

Results for CN(C)[C@@H]1C(=O)C(C(N)=O)=C(O)[C@@]2(O)C(=O)C3=C(O)c4c(O)cccc4[C@@](C)(O)[C@H]3[C@H](O)[C@@H]12 ?
LANA DNA inh: 124.0*; RTF Ca sens act: -17.7; CAL PDZ FP-1: 1.6; Cardiac RTF inh: 20.4*!; Keap1 Nrf2 FP: -2.1; CAL PDZ FP-2: 1.9

Bioassay records from PubChem BioAssay.
